Results on eleven compounds are retold here after ChEMBL document CHEMBL3232831, “Synthetic indole and melatonin derivatives exhibit antimalarial activity on the cell cycle of the human malaria parasite Plasmodium falciparum” (Eur J Med Chem, 2014).

pIC50: −log10 of the molar value.

For experiment [1], the system named is Plasmodium falciparum. Description: Antiplasmodial activity against Plasmodium falciparum 3D7 infected in erythrocytes assessed as parasitemia level at 500 nM after 48 hrs by YOYO-1 staining-based flow cytometry relative to control. In kind it is functional. Summed up:
(§1)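 P. falciparum 3D7 in O+ human erythrocytes, RPMI-1640 with 10% O+ human serum, 92% N2/5% CO2/3% O2. Infected cells exposed 48 h at a single concentration. Then fixed in 2% paraformaldehyde/PBS for 24 h, permeabilized with 0.1% Triton X-100 and stained with 5 nM YOYO-1 for 30 min at 37 °C. Read on 10⁵ cells by flow cytometry. Parasitemia expressed versus solvent control; ≥3 independent experiments, one-way ANOVA with Dunnett's test.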
For orientation: Flow cytometry measures light scatter and fluorescence of single cells or particles in a stream.

Experiment [2] has as its system Plasmodium falciparum. Description: Antiplasmodial activity against ring stage synchronized Plasmodium falciparum 3D7 infected in erythrocytes assessed as parasitemia level after 48 hrs by flow cytometry relative to control. In kind it is functional, organism-based. As to conditions: 3D7, 48 h. Summed up: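 3D7 culture was synchronized (Lambros) and infected erythrocytes were dosed at ring stage with 10 concentrations from 5 nM to 100 μM for 48 h. Parasitemia was read by YOYO-1 flow cytometry as in the single-dose assay. IC50 was obtained from sigmoid dose–response fits; ≥3 independent experiments.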

In experiment [3] the test system is Plasmodium falciparum. Description: Antiplasmodial activity against asynchronous culture of Plasmodium falciparum 3D7 infected in erythrocytes assessed as reduction of melatonin-induced increase in parasitemia level at 500 nM after 48 hrs by YOYO-1 staining-based flow cytometry (reference value: 23.5 +/- 6.8 %). It is filed as functional. More on the design: scale not given: the % may be the effect or the level left.

The subject of experiment [4] is Plasmodium falciparum. The experiment can be described thus: Antiplasmodial activity against Plasmodium falciparum 3D7 infected in erythrocytes assessed as parasitemia level at 100 nM after 48 hrs by YOYO-1 staining-based flow cytometry relative to control. It is filed as functional. Summed up: as §1

Broadly, the pIC50 is the IC50 on a negative log10 scale, so that one unit is a factor of ten. Consider `CCCC(=O)NCCc1c[nH]c2ccc(OC)cc12`, for which the Activity turned out to be 8% in the experiment on Plasmodium falciparum [1] and 8.8% in the experiment on Plasmodium falciparum [3]. For the same compound, the pIC50 in the experiment on Plasmodium falciparum [2] is 4.72.

For `CCCCCC(=O)NCCc1c[nH]c2ccccc12`, the Activity stood at 6% in the experiment with Plasmodium falciparum [1] and 6.9% in the experiment with Plasmodium falciparum [3].

On to `COC(=O)NCCc1c[nH]c2ccccc12`, for which the Activity came to 11.7% in the experiment on Plasmodium falciparum [1] and 10.9% with Plasmodium falciparum [3].

Turning to `CCCCCC(=O)NCCc1c[nH]c2ccc(OC)cc12`, the Activity was found to be 7.8% in the experiment with Plasmodium falciparum [1] and 8.6% in the experiment with Plasmodium falciparum [3]. Also, the negative logarithm of the IC50 (pIC50) with Plasmodium falciparum [2] is 4.72.

`COc1ccc2[nH]cc(CCNC(=O)c3ccccc3)c2c1`: the Activity with Plasmodium falciparum [1] amounted to 10.8%; with Plasmodium falciparum [3], 9.1%. Moreover, the pIC50 in the experiment on Plasmodium falciparum [2] is 5.53.

Consider `COC(=O)NCCc1c[nH]c2ccc(OC)cc12`, for which the values for the Activity in the experiment on Plasmodium falciparum [1] and with Plasmodium falciparum [3] were 10% and 14.5%, respectively.

Consider `CCCC(=O)NCCc1c[nH]c2ccccc12`, for which the Activity is recorded as 9.2% in the experiment with Plasmodium falciparum [1] and 11% with Plasmodium falciparum [3].

`COc1ccc2[nH]cc(CCN)c2c1` [5-METHOXYTRYPTAMINE]: the Activity with Plasmodium falciparum [1] was 19.7%; with Plasmodium falciparum [3], 14.1%.

On to `C[C@H]1Cc2c([nH]c3cc(Cl)c(F)cc23)[C@@]2(N1)C(=O)Nc1ccc(Cl)cc12` [CIPARGAMIN], for which the pIC50 with Plasmodium falciparum [2] was 8.00.

In the case of `COc1ccc2[nH]cc(CCNC(C)=O)c2c1` [MELATONIN], the values for the Activity in the experiment with Plasmodium falciparum [4] and in the experiment on Plasmodium falciparum [3] were 21.9% and 23.5%, respectively.

For the compound `CC(=O)NCCc1c[nH]c2ccccc12` [NB-ACETYLTRYPTAMINE], the values for the Activity in the experiment with Plasmodium falciparum [1] and in the experiment on Plasmodium falciparum [3] were 12.9% and 11.3%, respectively.
